According to ChEMBL document CHEMBL4627411, “Novel Piperidinyl-Azetidines as Potent and Selective CCR4 Antagonists Elicit Antitumor Response as a Single Agent and in Combination with Checkpoint Inhibitors” (J Med Chem, 2020):
Calls of active or inactive are those of the source. The rule behind the calls is not given here.

What was measured:
[1] = Metabolic stability in rat hepatocytes assessed as parent compound remaining at 1 uM after 60 mins by LC-MS/MS analysis; assay type: ADME, cell-based, Hepatocyte; conditions: read-out: Stability
Method in brief: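 Hepatocytes (human or rat). Compound incubated for 60 min; value is % parent remaining.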

[2] = Half life in mouse at 0.5 mg/kg, iv; assay type: ADME, organism-based; conditions: in vivo
[3] = Clearance in rat at 0.5 mg/kg, iv; assay type: ADME, organism-based; conditions: in vivo
Method in brief: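 Rat in vivo PK. Single IV dose of 0.5 mg/kg; clearance in mL/min/kg.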

[4] = AUC (0 to last) in mouse at 2 mg/kg, po; assay type: ADME, organism-based; design: dose 2 mg/kg, time 0 - last, route oral; conditions: in vivo
Panc02 = assay: Antitumor activity against mouse Panc02 cells implanted in po dosed C57BL/6 mouse assessed as inhibition of GFP-positive Treg cell migration in to tumor micro environment administered 30 mins prior to Treg cell population addition followed by daily compound dosing for 5 days and measured on day 6 by flow cytometry analysis; assay type: functional, organism-based
Method in brief: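 Pan02 pancreatic ductal adenocarcinoma mice. Oral compound at several doses; adoptively transferred GFP+ iTreg counted in the tumor, with spleen, skin and lung also examined.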

[5] = biological target: C-C chemokine receptor type 4 (Homo sapiens) (UniProt P51679); assay: Antagonist activity at human Gi/G0-coupled CCR4 receptor expressed in CHO-K1 cells assessed as inhibition of CCL22-induced beta arrestin2 recruitment at 500 nM preincubated for 30 mins followed by CCL22 stimulation and measured after 90 to 180 mins by pathhunter assay; assay type: cell-based
[6] = Oral bioavailability in mouse at 2 mg/kg; assay type: ADME, organism-based; conditions: in vivo
Cytochrome P450 2D6 = Cytochrome P450 2D6 (Homo sapiens, UniProt P10635); assay: Inhibition of CYP2D6 in human liver microsomes using bufuralol hydrochloride salt as substrate incubated for 20 mins in presence of NADPH by LC-MS/MS analysis; assay type: ADME
[7] = biological target: C-C chemokine receptor type 10 (Homo sapiens) (UniProt P46092); assay: Antagonist activity at human Gi/G0-coupled CCR10 receptor expressed in human U2OS cells assessed as inhibition of CCL27-induced beta arrestin2 recruitment at 500 nM preincubated for 30 mins followed by CCL27 stimulation and measured after 90 to 180 mins by pathhunter assay; assay type: cell-based
Cytochrome P450 1A2 = Cytochrome P450 1A2 (Homo sapiens, UniProt P05177); assay: Inhibition of CYP1A2 in human liver microsomes using phenacetin as substrate incubated for 20 mins in presence of NADPH by LC-MS/MS analysis; assay type: ADME
[8] = biological target: Chemerin-like receptor 1 (Homo sapiens) (UniProt Q99788); assay: Antagonist activity at human CMKLR1 expressed in CHOK1 cells assessed as inhibition of chemerin-induced beta arrestin2 recruitment at 500 nM preincubated for 30 mins followed by chemerin stimulation and measured after 90 to 180 mins by pathhunter assay; assay type: cell-based; conditions: CHO-K1
Cytochrome P450 2C19 = Cytochrome P450 2C19 (Homo sapiens, UniProt P33261); assay: Inhibition of CYP2C19 in human liver microsomes using S-mephenytoin as substrate incubated for 20 mins in presence of NADPH by LC-MS/MS analysis; assay type: ADME
[9] = biological target: C-C chemokine receptor type 3 (Homo sapiens) (UniProt P51677); assay: Antagonist activity at human Gi/G0-coupled CCR3 receptor expressed in CHO-K1 cells assessed as inhibition of CCL13-induced beta arrestin2 recruitment at 500 nM preincubated for 30 mins followed by CCL13 stimulation and measured after 90 to 180 mins by pathhunter assay; assay type: cell-based
[10] = biological target: C-X-C chemokine receptor type 1 (Homo sapiens) (UniProt P25024); assay: Antagonist activity at human Gi/G0-coupled CXCR1 expressed in CHOK1 cells assessed as inhibition of CXCL8-induced beta arrestin2 recruitment at 500 nM preincubated for 30 mins followed by CXCL8 stimulation and measured after 90 to 180 mins by pathhunter assay; assay type: cell-based; conditions: CHO-K1
[11] = biological target: C-X-C chemokine receptor type 5 (Homo sapiens) (UniProt P32302); assay: Antagonist activity at human Gi/G0-coupled CXCR5 assessed as inhibition of CXCL13-induced beta arrestin2 recruitment at 500 nM preincubated for 30 mins followed by CXCL13 stimulation and measured after 90 to 180 mins by pathhunter assay
[12] = Oral bioavailability in dog at 2 mg/kg; assay type: ADME, organism-based, Canis lupus familiaris; conditions: in vivo
[13] = Terminal half life in cynomolgus monkey at 0.5 mg/kg, iv; assay type: ADME, organism-based, Macaca fascicularis; conditions: in vivo, read-out: beta t1/2 (converted)
[14] = Clearance in cynomolgus monkey at 0.5 mg/kg, iv; assay type: ADME, organism-based, Macaca fascicularis; conditions: in vivo
[15] = Half life in dog at 0.5 mg/kg, iv; assay type: ADME, organism-based, Canis lupus familiaris; conditions: in vivo
[16] = Oral bioavailability in rat at 2 mg/kg; assay type: ADME, organism-based; conditions: in vivo
Method in brief: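 Rat in vivo PK. Oral dose of 2 mg/kg; %F derived.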

[17] = biological target: C-C chemokine receptor type 2 (Homo sapiens) (UniProt P41597); assay: Antagonist activity at human Gi/G0-coupled […]-induced beta arrestin2 recruitment at 500 nM preincubated for 30 mins […] and measured after 90 to 180 mins by pathhunter assay
[18] = Volume of distribution at steady state in mouse at 0.5 mg/kg, iv; assay type: ADME, organism-based; conditions: in vivo, read-out: Vdss
[19] = biological target: C-C chemokine receptor type 8 (Homo sapiens) (UniProt P51685); assay: Antagonist activity at human CCR8 receptor assessed as inhibition of CCL1-induced beta arrestin2 recruitment at 500 nM preincubated for 30 mins followed by CCL1 stimulation and measured after 90 to 180 mins by pathhunter assay
Cytochrome P450 3A4 = Cytochrome P450 3A4 (Homo sapiens, UniProt P08684); assay: Inhibition of CYP3A4 in human liver microsomes using midazolam hydrochloride as substrate incubated for 20 mins in presence of NADPH by LC-MS/MS analysis; assay type: ADME
Chain of Cytochrome P450 3A4 (P08684 whole entry): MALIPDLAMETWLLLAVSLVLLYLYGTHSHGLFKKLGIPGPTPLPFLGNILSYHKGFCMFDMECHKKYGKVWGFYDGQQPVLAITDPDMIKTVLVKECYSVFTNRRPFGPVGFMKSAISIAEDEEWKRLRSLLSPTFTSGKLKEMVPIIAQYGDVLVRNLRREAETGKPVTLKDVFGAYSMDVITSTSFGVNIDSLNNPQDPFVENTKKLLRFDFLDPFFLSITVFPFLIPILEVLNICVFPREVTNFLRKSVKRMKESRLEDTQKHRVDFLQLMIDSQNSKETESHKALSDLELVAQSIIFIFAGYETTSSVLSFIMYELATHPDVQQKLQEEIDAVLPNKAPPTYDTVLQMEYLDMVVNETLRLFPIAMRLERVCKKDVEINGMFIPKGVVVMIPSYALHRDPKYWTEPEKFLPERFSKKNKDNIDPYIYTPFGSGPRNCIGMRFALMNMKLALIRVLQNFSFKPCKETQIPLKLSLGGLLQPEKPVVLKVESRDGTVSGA

Chain of Cytochrome P450 1A2 (P05177 whole entry): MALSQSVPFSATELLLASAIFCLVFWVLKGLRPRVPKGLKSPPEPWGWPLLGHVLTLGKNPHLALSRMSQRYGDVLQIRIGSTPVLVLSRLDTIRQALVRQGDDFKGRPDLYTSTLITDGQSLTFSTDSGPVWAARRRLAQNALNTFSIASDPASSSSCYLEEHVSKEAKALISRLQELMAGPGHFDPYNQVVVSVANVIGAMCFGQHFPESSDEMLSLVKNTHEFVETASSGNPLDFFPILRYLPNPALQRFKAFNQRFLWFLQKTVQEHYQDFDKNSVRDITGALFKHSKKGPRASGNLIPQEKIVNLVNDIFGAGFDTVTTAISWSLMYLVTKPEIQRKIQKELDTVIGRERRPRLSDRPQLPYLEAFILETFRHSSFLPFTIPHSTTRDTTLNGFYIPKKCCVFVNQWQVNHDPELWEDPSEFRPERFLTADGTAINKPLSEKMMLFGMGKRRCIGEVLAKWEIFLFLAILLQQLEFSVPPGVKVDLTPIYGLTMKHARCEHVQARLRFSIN
Chain of Chemerin-like receptor 1 (Homo sapiens) (Q99788 whole entry): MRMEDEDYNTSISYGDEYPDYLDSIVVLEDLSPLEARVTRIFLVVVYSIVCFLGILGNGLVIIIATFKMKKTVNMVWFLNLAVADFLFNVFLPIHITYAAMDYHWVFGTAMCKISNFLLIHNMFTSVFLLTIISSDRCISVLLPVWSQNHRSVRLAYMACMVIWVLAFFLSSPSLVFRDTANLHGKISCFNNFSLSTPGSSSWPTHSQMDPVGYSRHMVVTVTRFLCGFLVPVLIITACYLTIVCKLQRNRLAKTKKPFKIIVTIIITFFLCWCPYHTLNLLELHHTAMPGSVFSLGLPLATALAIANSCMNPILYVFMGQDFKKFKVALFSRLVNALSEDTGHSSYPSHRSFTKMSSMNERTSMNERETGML
Chain of Cytochrome P450 2C19 (P33261 whole entry): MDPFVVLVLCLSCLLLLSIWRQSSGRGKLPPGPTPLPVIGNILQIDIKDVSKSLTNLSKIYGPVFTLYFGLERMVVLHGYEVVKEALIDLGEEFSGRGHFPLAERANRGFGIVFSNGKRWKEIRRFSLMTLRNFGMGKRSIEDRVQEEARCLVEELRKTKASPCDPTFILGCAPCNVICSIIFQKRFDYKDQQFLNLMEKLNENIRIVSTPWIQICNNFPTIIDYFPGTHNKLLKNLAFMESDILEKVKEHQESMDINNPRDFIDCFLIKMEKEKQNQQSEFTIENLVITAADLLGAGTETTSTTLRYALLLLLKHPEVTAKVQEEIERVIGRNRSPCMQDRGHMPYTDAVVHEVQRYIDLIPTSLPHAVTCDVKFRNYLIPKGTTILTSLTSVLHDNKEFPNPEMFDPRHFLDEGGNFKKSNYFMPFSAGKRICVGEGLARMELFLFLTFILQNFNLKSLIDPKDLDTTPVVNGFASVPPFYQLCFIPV
Chain of Cytochrome P450 2D6 (P10635 whole entry): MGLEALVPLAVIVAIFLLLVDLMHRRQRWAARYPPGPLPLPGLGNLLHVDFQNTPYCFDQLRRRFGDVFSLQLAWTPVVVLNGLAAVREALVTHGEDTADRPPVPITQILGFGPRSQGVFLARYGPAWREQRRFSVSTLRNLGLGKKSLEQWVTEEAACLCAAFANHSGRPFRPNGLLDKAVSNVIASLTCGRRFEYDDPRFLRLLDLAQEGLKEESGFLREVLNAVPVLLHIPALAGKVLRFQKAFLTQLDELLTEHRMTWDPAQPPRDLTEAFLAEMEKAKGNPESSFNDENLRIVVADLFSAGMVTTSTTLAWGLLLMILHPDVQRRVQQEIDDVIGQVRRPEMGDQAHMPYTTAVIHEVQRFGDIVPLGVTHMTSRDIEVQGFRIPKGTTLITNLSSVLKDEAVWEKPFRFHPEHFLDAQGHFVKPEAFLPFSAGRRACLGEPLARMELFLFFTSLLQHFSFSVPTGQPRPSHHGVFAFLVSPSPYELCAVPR
Chain of C-C chemokine receptor type 4 (Homo sapiens) (P51679 whole entry): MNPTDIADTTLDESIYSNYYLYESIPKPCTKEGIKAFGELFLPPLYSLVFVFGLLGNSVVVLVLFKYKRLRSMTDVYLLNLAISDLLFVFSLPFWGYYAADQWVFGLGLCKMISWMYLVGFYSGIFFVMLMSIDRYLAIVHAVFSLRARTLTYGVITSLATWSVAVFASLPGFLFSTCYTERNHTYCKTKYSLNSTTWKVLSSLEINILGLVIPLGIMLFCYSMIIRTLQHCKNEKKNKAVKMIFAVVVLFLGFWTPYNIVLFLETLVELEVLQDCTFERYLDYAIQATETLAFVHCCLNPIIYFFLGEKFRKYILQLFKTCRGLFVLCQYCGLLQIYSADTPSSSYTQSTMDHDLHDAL
Chain of C-C chemokine receptor type 3 (Homo sapiens) (P51677 whole entry): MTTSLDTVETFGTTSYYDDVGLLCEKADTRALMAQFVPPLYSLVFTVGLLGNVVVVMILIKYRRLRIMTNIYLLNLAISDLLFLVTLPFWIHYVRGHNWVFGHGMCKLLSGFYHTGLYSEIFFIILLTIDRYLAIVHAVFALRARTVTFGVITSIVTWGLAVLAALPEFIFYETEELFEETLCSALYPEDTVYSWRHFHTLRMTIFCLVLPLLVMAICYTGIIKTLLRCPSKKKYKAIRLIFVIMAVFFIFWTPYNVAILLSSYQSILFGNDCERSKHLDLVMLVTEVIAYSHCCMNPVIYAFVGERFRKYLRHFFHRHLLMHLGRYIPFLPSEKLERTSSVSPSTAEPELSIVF
Chain of C-C chemokine receptor type 10 (Homo sapiens) (P46092 whole entry): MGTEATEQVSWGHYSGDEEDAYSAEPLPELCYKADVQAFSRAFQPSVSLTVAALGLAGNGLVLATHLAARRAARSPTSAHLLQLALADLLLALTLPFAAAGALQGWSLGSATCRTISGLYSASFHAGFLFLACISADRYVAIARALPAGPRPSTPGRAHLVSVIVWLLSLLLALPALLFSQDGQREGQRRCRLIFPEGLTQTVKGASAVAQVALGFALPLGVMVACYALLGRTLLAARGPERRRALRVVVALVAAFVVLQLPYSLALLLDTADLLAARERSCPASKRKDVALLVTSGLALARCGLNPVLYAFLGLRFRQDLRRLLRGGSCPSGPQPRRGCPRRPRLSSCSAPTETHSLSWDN
Chain of C-C chemokine receptor type 8 (Homo sapiens) (P51685 whole entry): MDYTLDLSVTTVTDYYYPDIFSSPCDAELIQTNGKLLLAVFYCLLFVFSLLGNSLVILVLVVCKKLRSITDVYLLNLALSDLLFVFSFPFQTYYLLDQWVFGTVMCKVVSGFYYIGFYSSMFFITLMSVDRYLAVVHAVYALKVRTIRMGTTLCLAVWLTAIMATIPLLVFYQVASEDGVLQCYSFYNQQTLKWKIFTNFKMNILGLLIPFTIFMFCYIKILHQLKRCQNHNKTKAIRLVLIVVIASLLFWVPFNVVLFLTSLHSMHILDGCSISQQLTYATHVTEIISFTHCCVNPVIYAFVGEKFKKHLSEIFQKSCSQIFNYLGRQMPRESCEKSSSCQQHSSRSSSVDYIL
Chain of C-C chemokine receptor type 2 (Homo sapiens) (P41597 whole entry, looked up): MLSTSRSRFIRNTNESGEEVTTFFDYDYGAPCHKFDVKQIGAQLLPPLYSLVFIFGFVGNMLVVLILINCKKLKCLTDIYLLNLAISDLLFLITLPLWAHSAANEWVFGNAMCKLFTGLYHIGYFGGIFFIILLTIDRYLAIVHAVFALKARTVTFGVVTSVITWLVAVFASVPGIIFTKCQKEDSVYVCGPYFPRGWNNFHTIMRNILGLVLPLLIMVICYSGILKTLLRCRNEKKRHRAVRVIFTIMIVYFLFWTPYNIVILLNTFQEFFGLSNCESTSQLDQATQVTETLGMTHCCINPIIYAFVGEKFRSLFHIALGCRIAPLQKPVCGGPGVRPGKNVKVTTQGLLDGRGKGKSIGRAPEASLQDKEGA
Chain of C-X-C chemokine receptor type 5 (Homo sapiens) (P32302 whole entry): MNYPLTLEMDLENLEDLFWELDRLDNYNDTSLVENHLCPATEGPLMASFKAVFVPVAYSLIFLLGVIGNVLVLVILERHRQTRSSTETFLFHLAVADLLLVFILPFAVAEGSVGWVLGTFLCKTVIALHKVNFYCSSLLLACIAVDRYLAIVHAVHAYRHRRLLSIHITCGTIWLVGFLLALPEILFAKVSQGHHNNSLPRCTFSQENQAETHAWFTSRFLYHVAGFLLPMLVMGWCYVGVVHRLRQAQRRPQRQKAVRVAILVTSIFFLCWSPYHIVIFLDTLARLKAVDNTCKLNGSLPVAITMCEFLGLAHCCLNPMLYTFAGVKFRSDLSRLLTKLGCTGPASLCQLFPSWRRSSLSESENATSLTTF
Chain of C-X-C chemokine receptor type 1 (Homo sapiens) (P25024 whole entry): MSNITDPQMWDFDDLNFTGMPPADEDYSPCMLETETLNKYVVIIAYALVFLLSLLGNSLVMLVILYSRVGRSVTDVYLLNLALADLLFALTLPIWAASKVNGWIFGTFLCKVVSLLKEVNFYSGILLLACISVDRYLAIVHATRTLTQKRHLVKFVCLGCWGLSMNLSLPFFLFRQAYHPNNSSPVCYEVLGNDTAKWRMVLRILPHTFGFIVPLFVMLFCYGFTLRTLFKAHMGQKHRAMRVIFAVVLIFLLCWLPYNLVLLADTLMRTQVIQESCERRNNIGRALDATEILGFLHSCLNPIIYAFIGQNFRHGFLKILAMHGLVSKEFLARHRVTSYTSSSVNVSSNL

remaining at 1 h, 1 µM [1]: 73%
half-life [2]: 6.9 h
clearance [3]: 2.86 L/h/kg
AUC(0-t) [4]: 0.751 µg·h/mL
Activity [5]: Active
bioavailability [6]: 29%
IC50 (Cytochrome P450 2D6): > 40 µM
Activity [7]: inactive
IC50 (Cytochrome P450 1A2): > 40 µM
Activity [8]: inactive
IC50 (Cytochrome P450 2C19): > 40 µM
Activity [9]: inactive
Activity [10]: inactive
Activity [11]: inactive
bioavailability [12]: 44%
half-life [13]: 10.7 h
clearance [14]: 0.222 L/h/kg
half-life [15]: 12.7 h
bioavailability [16]: 49%
Activity [17]: inactive
Vd [18]: 5.2 L/kg
Activity [19]: inactive
IC50 (Cytochrome P450 3A4): > 40 µM
SMILES: C[C@H](c1ccc(Cl)cc1Cl)n1nc(C#N)c2ncc(N3CC([C@H]4CCCN(CCO)C4)C3)nc21
Activity (Panc02): Dose-dependent effect
